Assay results as given in ChEMBL document CHEMBL4052795, “Synthesis and evaluation of modified chalcone based p53 stabilizing agents” (2017).
Active and inactive are the calls of the source. The rule behind the calls is not given here.

Columns and labels:
HCT-116 [1] = assay: Antiproliferative activity against human HCT116 cells at 25 uM after 3 days by SRB assay relative to control; assay type: functional; conditions: HCT-116, 72 h
HCT-116 [2] = assay: Antiproliferative activity against human HCT116 cells assessed as growth inhibition after 3 days by SRB assay; assay type: functional; conditions: HCT-116, 72 h
Outline: (§1)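 Cells treated in duplicate in 96-well format with three-fold serial dilutions from 50 µM; DMSO solvent control, Nutlin-3 positive control. Sulforhodamine B staining after 3 days; GI50 derived from dilution series.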

CAL-51 = assay: Antiproliferative activity against human CAL51 cells assessed as growth inhibition after 3 days by SRB assay; assay type: functional; conditions: CAL-51, 72 h; outline: as §1
HCT-116 [3] = assay: Antiproliferative activity against human HCT116 cells at 50 uM after 3 days by SRB assay relative to control; assay type: functional; conditions: HCT-116, 72 h
[4] = biological target: Cellular tumor antigen p53 (Homo sapiens) (UniProt P04637); assay: Induction of p53 stabilization in human HCT116 cells assessed as increase in p53 expression levels at 6.25 to 25 uM after 4 hrs by immunoblot analysis; assay type: cell-based
Outline: (§2)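 HCT116 treated with 6.25, 12.5 or 25 µM for 4 or 8 h; 10 µM Nutlin-3 positive control, DMSO solvent control. Lysates immunoblotted for p53 and GAPDH; band densities quantified, p53 normalized to GAPDH and expressed as fold change versus DMSO.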

[5] = biological target: Cellular tumor antigen p53 (Homo sapiens) (UniProt P04637); assay: Induction of p53 stabilization in human HCT116 cells assessed as increase in p53 expression levels at 6.25 to 25 uM after 8 hrs by immunoblot analysis; assay type: cell-based; outline: as §2
[6] = biological target: Cellular tumor antigen p53 (Homo sapiens) (UniProt P04637); assay: Induction of p53 stabilization in human HCT116 cells assessed as ratio of p53 expression levels to GAPDH expression levels at 6.25 uM after 4 hrs by immunoblot analysis; assay type: cell-based; outline: as §2
[7] = biological target: Cellular tumor antigen p53 (Homo sapiens) (UniProt P04637); assay: Induction of p53 stabilization in human HCT116 cells assessed as ratio of p53 expression levels to GAPDH expression levels at 12.5 uM after 4 hrs by immunoblot analysis; assay type: cell-based; outline: as §2
[8] = biological target: Cellular tumor antigen p53 (Homo sapiens) (UniProt P04637); assay: Induction of p53 stabilization in human HCT116 cells assessed as ratio of p53 expression levels to GAPDH expression levels at 25 uM after 4 hrs by immunoblot analysis; assay type: cell-based; outline: as §2
[9] = biological target: Cellular tumor antigen p53 (Homo sapiens) (UniProt P04637); assay: Induction of p53 stabilization in human HCT116 cells assessed as ratio of p53 expression levels to GAPDH expression levels at 6.25 uM after 8 hrs by immunoblot analysis; assay type: cell-based; outline: as §2
[10] = biological target: Cellular tumor antigen p53 (Homo sapiens) (UniProt P04637); assay: Induction of p53 stabilization in human HCT116 cells assessed as ratio of p53 expression levels to GAPDH expression levels at 12.5 uM after 8 hrs by immunoblot analysis; assay type: cell-based; outline: as §2
[11] = biological target: Cellular tumor antigen p53 (Homo sapiens) (UniProt P04637); assay: Induction of p53 stabilization in human HCT116 cells assessed as ratio of p53 expression levels to GAPDH expression levels at 25 uM after 8 hrs by immunoblot analysis; assay type: cell-based; outline: as §2
[12] = biological target: Cellular tumor antigen p53 (Homo sapiens) (UniProt P04637); assay: Induction of p53 stabilization in human HCT116 cells assessed as ratio of p53 expression levels to GAPDH expression levels after 8 hrs by immunoblot analysis; assay type: cell-based; outline: as §2
[13] = biological target: Cellular tumor antigen p53 (Homo sapiens) (UniProt P04637); assay: Induction of p53 stabilization in human HCT116 cells assessed as ratio of p53 expression levels to GAPDH expression levels after 4 hrs by immunoblot analysis; assay type: cell-based; outline: as §2
[14] = biological target: Cellular tumor antigen p53 (Homo sapiens) (UniProt P04637); assay: Induction of p53 stabilization in human HCT116 cells assessed as increase in p53 expression levels at 12.5 uM measured up to 90 mins in presence of varying concentrations of cycloheximide by immunoblot analysis; assay type: cell-based
Outline: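 Cycloheximide chase in HCT116: cells given cycloheximide with or without 12.5 µM compound, samples collected at timed points; immunoblot for p53 and alpha-tubulin, p53 normalized to alpha-tubulin.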

Chain of Cellular tumor antigen p53 (Homo sapiens) (P04637 whole entry, looked up): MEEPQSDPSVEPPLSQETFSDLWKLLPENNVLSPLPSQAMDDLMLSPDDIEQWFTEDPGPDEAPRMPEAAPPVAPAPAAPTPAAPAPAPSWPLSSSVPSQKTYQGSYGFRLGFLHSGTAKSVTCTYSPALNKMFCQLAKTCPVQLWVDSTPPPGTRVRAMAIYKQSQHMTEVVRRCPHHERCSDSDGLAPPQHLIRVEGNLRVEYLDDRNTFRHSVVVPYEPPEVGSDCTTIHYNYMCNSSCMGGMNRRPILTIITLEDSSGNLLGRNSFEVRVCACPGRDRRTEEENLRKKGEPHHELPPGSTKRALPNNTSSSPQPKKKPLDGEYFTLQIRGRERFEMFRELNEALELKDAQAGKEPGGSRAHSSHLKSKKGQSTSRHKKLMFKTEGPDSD

SMILES | GI50 (HCT-116 [2]) [µM] | inhibition at 25 µM (HCT-116 [1]) [%] | GI50 (CAL-51) [µM] | inhibition at 50 µM (HCT-116 [3]) [%] | other results
O=C(/C=C/c1ccccc1[N+](=O)[O-])c1ccccc1 | 7.69 | 100 | 2.59 | 100 | –
O=C(/C=C/c1ccc(F)cc1)c1ccc(OCc2ccccc2)cc1 | > 50 | – | > 50 | – | –
O=C(/C=C/c1cccc([N+](=O)[O-])c1)c1ccccc1 | 4.47 | 100 | 1.08 | 99.7 | –
COc1cc(/C=C/C(=O)c2ccccc2)cc(OC)c1OC | 0.473 | 99.4 | 0.78 | 99.7 | –
O=C(/C=C/c1ccccc1Cl)c1ccc(OCc2ccccc2)cc1 | 14.9 | 54.5 | 7.1 | 99.7 | –
Cc1ccc(COc2ccc(C(=O)/C=C/c3ccc(Cl)cc3)cc2)cc1 | > 50 | 12.3 | > 50 | 16.9 | –
O=C(/C=C/c1ccccc1)c1ccc(OCc2ccccc2)cc1 | > 50 | 24.3 | 28.9 | 33.8 | –
Cc1ccc(COc2ccc(C(=O)/C=C/c3ccc(F)cc3)cc2)cc1 | > 50 | – | > 50 | 15.4 | –
O=C(/C=C/c1ccccc1)c1ccccc1 [CHALCONE] | 3.96 | 100 | 1.85 | 97.5 | –
O=C(/C=C/c1ccc(Cl)cc1)c1ccc(OCc2ccccc2)cc1 | > 50 | 0.3 | > 50 | – | –
COc1ccc(C2=N[C@H](c3ccc(Cl)cc3)[C@H](c3ccc(Cl)cc3)N2C(=O)N2CCNC(=O)C2)c(OC(C)C)c1 | 1.52 | – | – | – | –

Continued, in another order:

GI50 (HCT-116 [2]) [µM] | SMILES | inhibition at 25 µM (HCT-116 [1]) [%] | GI50 (CAL-51) [µM] | inhibition at 50 µM (HCT-116 [3]) [%] | other results
> 50 | Cc1ccc(COc2ccc(C(=O)/C=C/c3ccccc3)cc2)cc1 | 4 | 43.2 | – | –
> 100 | COc1ccc(CCC(=O)c2ccccc2)cc1 | – | – | – | Activity [4]: inactive; Activity [5]: inactive
35.4 | COc1cccc(/C=C/C(=O)c2ccc(OCc3ccccc3)cc2)c1 | 35.4 | 13.7 | 76 | –
> 50 | O=C(/C=C/c1ccc(OCc2ccccc2)cc1)c1ccccc1 | 52.3 | 24.7 | 49.5 | –
3.57 | COc1ccc(C(=O)/C=C/c2ccccc2)cc1 [4'-METHOXYCHALCONE] | 99.7 | 3.33 | 98.2 | –
3.86 | COc1ccc(/C=C/C(=O)c2ccccc2)cc1 [4-METHOXY CHALCONE] | 100 | 2.69 | 99.7 | Ratio [6]: 1.11; Ratio [7]: 1.41; Ratio [8]: 1.53; Ratio [9]: 1.34; Ratio [10]: 1.2; Ratio [11]: 1.7; Activity [12]: Dose-dependent effect; Activity [13]: Dose-dependent effect; Activity [14]: Active
36.9 | COc1ccc(/C=C/C(=O)c2ccc(OCc3ccccc3)cc2)cc1 | 9.5 | > 50 | 13.2 | –
16.5 | O=C(/C=C/c1ccc(Cl)cc1)c1ccccc1 [4-CHLORO CHALCONE] | 97.5 | 5.85 | 100 | Ratio [6]: 1.24; Ratio [7]: 3.1; Ratio [8]: 3.62; Ratio [9]: 1.38; Ratio [10]: 1.15; Ratio [11]: 1.76; Activity [12]: Dose-dependent effect; Activity [13]: Dose-dependent effect
3.13 | O=C(/C=C/c1ccc([N+](=O)[O-])cc1)c1ccccc1 | 99.7 | 1.21 | 100 | –
